Reference: ChEMBL document CHEMBL1909541, “Hantzsch reaction: synthesis and characterization of some new 1,4-dihydropyridine derivatives as potent antimicrobial and antioxidant agents” (Eur J Med Chem, 2011)

Legend:
Escherichia coli [1] = assay: Antibacterial activity against Escherichia coli ATCC 25922 at 1 mg/mL after 24 hrs by agar-well diffusion method; format: functional; settings: ATCC 25922, 24 h, read-out: IZ
Procedure, shortened: (§1)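 Well diffusion on Mueller-Hinton agar seeded with 24 h old cultures. Test compounds dissolved in DMSO at 1, 0.5 and 0.25 mg/mL. 6 mm wells were punched with a sterile cork borer, test solutions added, and plates incubated 24 h at 37 °C.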

Staphylococcus aureus [2] = assay: Antibacterial activity against Staphylococcus aureus ATCC 25923 at 1 mg/mL after 24 hrs by agar-well diffusion method; format: functional; settings: ATCC 25923, 24 h, read-out: IZ; procedure, shortened: as §1
Pseudomonas aeruginosa [3] = assay: Antibacterial activity against Pseudomonas aeruginosa ATCC 27853 at 1 mg/mL after 24 hrs by agar-well diffusion method; format: functional; settings: ATCC 27853, 24 h, read-out: IZ; procedure, shortened: as §1
Escherichia coli [4] = assay: Antibacterial activity against Escherichia coli ATCC 25922 at 0.5 mg/mL after 24 hrs by agar-well diffusion method; format: functional; settings: ATCC 25922, 24 h, read-out: IZ; procedure, shortened: as §1
Staphylococcus aureus [5] = assay: Antibacterial activity against Staphylococcus aureus ATCC 25923 at 0.5 mg/mL after 24 hrs by agar-well diffusion method; format: functional; settings: ATCC 25923, 24 h, read-out: IZ; procedure, shortened: as §1
Pseudomonas aeruginosa [6] = assay: Antibacterial activity against Pseudomonas aeruginosa ATCC 27853 at 0.5 mg/mL after 24 hrs by agar-well diffusion method; format: functional; settings: ATCC 27853, 24 h, read-out: IZ; procedure, shortened: as §1
Escherichia coli [7] = assay: Antibacterial activity against Escherichia coli ATCC 25922 at 0.25 mg/mL after 24 hrs by agar-well diffusion method; format: functional; settings: ATCC 25922, 24 h, read-out: IZ; procedure, shortened: as §1
Staphylococcus aureus [8] = assay: Antibacterial activity against Staphylococcus aureus ATCC 25923 at 0.25 mg/mL after 24 hrs by agar-well diffusion method; format: functional; settings: ATCC 25923, 24 h, read-out: IZ; procedure, shortened: as §1
Pseudomonas aeruginosa [9] = assay: Antibacterial activity against Pseudomonas aeruginosa ATCC 27853 at 0.25 mg/mL after 24 hrs by agar-well diffusion method; format: functional; settings: ATCC 27853, 24 h, read-out: IZ; procedure, shortened: as §1
Aspergillus flavus [10] = assay: Antifungal activity against Aspergillus flavus MTCC 3306 at 1 mg/mL after 72 hrs by agar-well diffusion method; format: functional; settings: MTCC 3306, 72 h, read-out: DIZ
Procedure, shortened: (§2)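 Fungal spore suspensions made in normal saline were spread onto agar adjusted to pH 5.7, then dried 1 h at 37 °C. Wells were cut and loaded with test compounds in DMSO at different concentrations, with a DMSO control. Plates run in triplicate at 25 °C for 72 h. Read-out was inhibition zone diameter.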

[11] = Antifungal activity against Chrysosporium keratinophilum MTCC 2827 at 1 mg/mL after 72 hrs by agar-well diffusion method; format: functional; procedure, shortened: as §2
Candida albicans [12] = assay: Antifungal activity against Candida albicans MTCC 3017 at 1 mg/mL after 72 hrs by agar-well diffusion method; format: functional; settings: MTCC 3017, 72 h, read-out: DIZ; procedure, shortened: as §2
Aspergillus flavus [13] = assay: Antifungal activity against Aspergillus flavus MTCC 3306 at 0.5 mg/mL after 72 hrs by agar-well diffusion method; format: functional; settings: MTCC 3306, 72 h, read-out: DIZ; procedure, shortened: as §2
[14] = Antifungal activity against Chrysosporium keratinophilum MTCC 2827 at 0.5 mg/mL after 72 hrs by agar-well diffusion method; format: functional; procedure, shortened: as §2
Candida albicans [15] = assay: Antifungal activity against Candida albicans MTCC 3017 at 0.5 mg/mL after 72 hrs by agar-well diffusion method; format: functional; settings: MTCC 3017, 72 h, read-out: DIZ; procedure, shortened: as §2
Aspergillus flavus [16] = assay: Antifungal activity against Aspergillus flavus MTCC 3306 at 0.25 mg/mL after 72 hrs by agar-well diffusion method; format: functional; settings: MTCC 3306, 72 h, read-out: DIZ; procedure, shortened: as §2
[17] = Antifungal activity against Chrysosporium keratinophilum MTCC 2827 at 0.25 mg/mL after 72 hrs by agar-well diffusion method; format: functional; procedure, shortened: as §2
Candida albicans [18] = assay: Antifungal activity against Candida albicans MTCC 3017 at 0.25 mg/mL after 72 hrs by agar-well diffusion method; format: functional; settings: MTCC 3017, 72 h, read-out: DIZ; procedure, shortened: as §2
[19] = system: Radical scavenging activity; assay: Antioxidant activity assessed as DPPH free radical scavenging activity at 100 uM after 30 mins; format: functional
Procedure, shortened: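 Sample brought to 1 mL with MeOH and mixed with 3 mL fresh 0.1 mM DPPH. Kept 30 min in the dark, then absorbance read at 517 nm. A DPPH control without sample was included. Scavenging (%) = [(Abs control − Abs sample)/Abs control] × 100.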

Mus musculus [20] = assay: Acute toxicity in Swiss albino mouse assessed as behavioral changes up to 3000 mg/kg, po in single dose measured up to 24 hrs; format: organism-based; set-up: dose 3000 mg/kg, route oral; settings: in vivo
Procedure, shortened: (§3)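 Single oral dose per OECD acute oral toxicity guidelines, 250 to 3000 mg/kg, given as a fine suspension in double distilled water with Tween 80. Toxic symptoms and behavioral changes observed continuously for 4 h, then at 8, 12 and 24 h; deaths recorded.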

Mus musculus [21] = assay: Acute toxicity in Swiss albino mouse assessed as mortality up to 3000 mg/kg, po in single dose measured up to 24 hrs; format: organism-based; set-up: dose 3000 mg/kg, route oral; settings: in vivo; procedure, shortened: as §3
Mus musculus [22] = assay: Acute toxicity in Swiss albino mouse assessed as behavioral changes at >2000 mg/kg, po in single dose measured up to 24 hrs; format: organism-based; settings: in vivo; procedure, shortened: as §3
Mus musculus [23] = assay: Acute toxicity in Swiss albino mouse assessed as mortality at >2000 mg/kg, po in single dose measured up to 24 hrs; format: organism-based; settings: in vivo; procedure, shortened: as §3

In the case of `CCOC(=O)C1=C(C)NC(C)=C(C(=O)OCC)C1c1c[nH]nc1-c1ccc(-c2ccccc2)cc1`, the zone of inhibition at 1000 µg/mL (Escherichia coli [1]) is reported as 13 mm, the zone of inhibition at 1000 µg/mL (Staphylococcus aureus [2]) is reported as 16 mm and the zone of inhibition at 1000 µg/mL (Pseudomonas aeruginosa [3]) is reported as 17 mm. The zone of inhibition at 500 µg/mL (Escherichia coli [4]) was 10 mm, the zone of inhibition at 500 µg/mL (Staphylococcus aureus [5]) was 12 mm and the zone of inhibition at 500 µg/mL (Pseudomonas aeruginosa [6]) was 13 mm. For the same molecule, the zone of inhibition at 250 µg/mL (Escherichia coli [7]) was 7 mm, the zone of inhibition at 250 µg/mL (Staphylococcus aureus [8]) was 10 mm and the zone of inhibition at 250 µg/mL (Pseudomonas aeruginosa [9]) was 11 mm. The zone of inhibition at 1000 µg/mL (Aspergillus flavus [10]) was 5 mm, the inhibition zone (IZ) [11] was 3 mm and the zone of inhibition at 1000 µg/mL (Candida albicans [12]) was 6 mm. For the same molecule, the zone of inhibition at 500 µg/mL (Aspergillus flavus [13]) was 2 mm, the inhibition zone (IZ) [14] was 0 mm and the zone of inhibition at 500 µg/mL (Candida albicans [15]) was 4 mm. For the same molecule, the zone of inhibition at 250 µg/mL (Aspergillus flavus [16]) was 1 mm, the inhibition zone (IZ) [17] was 0 mm and the zone of inhibition at 250 µg/mL (Candida albicans [18]) was 2 mm. For the same molecule, the Activity [19] was 65.3%, the Activity (Mus musculus [20]) was “Non-toxic” and the Activity (Mus musculus [21]) was “Non-toxic”.
`CCOC(=O)C1=C(C)NC(C)=C(C(=O)OCC)C1c1c[nH]nc1-c1ccc(SC)cc1` gave a zone of inhibition at 1000 µg/mL (Escherichia coli [1]) of 17 mm, a zone of inhibition at 1000 µg/mL (Staphylococcus aureus [2]) of 16 mm and a zone of inhibition at 1000 µg/mL (Pseudomonas aeruginosa [3]) of 14 mm. It also gave a zone of inhibition at 500 µg/mL (Escherichia coli [4]) of 12 mm, a zone of inhibition at 500 µg/mL (Staphylococcus aureus [5]) of 12 mm and a zone of inhibition at 500 µg/mL (Pseudomonas aeruginosa [6]) of 11 mm. It also gave a zone of inhibition at 250 µg/mL (Escherichia coli [7]) of 9 mm, a zone of inhibition at 250 µg/mL (Staphylococcus aureus [8]) of 10 mm and a zone of inhibition at 250 µg/mL (Pseudomonas aeruginosa [9]) of 8 mm. It also gave a zone of inhibition at 1000 µg/mL (Aspergillus flavus [10]) of 0 mm, an inhibition zone (IZ) [11] of 0 mm and a zone of inhibition at 1000 µg/mL (Candida albicans [12]) of 0 mm. For the same molecule, the zone of inhibition at 500 µg/mL (Aspergillus flavus [13]) was 0 mm, the inhibition zone (IZ) [14] was 0 mm and the zone of inhibition at 500 µg/mL (Candida albicans [15]) was 0 mm. The zone of inhibition at 250 µg/mL (Aspergillus flavus [16]) was 0 mm, the inhibition zone (IZ) [17] was 0 mm and the zone of inhibition at 250 µg/mL (Candida albicans [18]) was 0 mm. The Activity [19] was 61.1%, the Activity (Mus musculus [20]) was “Non-toxic” and the Activity (Mus musculus [21]) was “Non-toxic”.
Work on `CCOC(=O)C1=C(C)NC(C)=C(C(=O)OCC)C1c1c[nH]nc1-c1ccc(Cl)cc1` yielded a zone of inhibition at 1000 µg/mL (Escherichia coli [1]) of 17 mm, a zone of inhibition at 1000 µg/mL (Staphylococcus aureus [2]) of 15 mm and a zone of inhibition at 1000 µg/mL (Pseudomonas aeruginosa [3]) of 16 mm. For the same molecule, the zone of inhibition at 500 µg/mL (Escherichia coli [4]) was 12 mm, the zone of inhibition at 500 µg/mL (Staphylococcus aureus [5]) was 10 mm and the zone of inhibition at 500 µg/mL (Pseudomonas aeruginosa [6]) was 13 mm. It also gave a zone of inhibition at 250 µg/mL (Escherichia coli [7]) of 10 mm, a zone of inhibition at 250 µg/mL (Staphylococcus aureus [8]) of 8 mm and a zone of inhibition at 250 µg/mL (Pseudomonas aeruginosa [9]) of 10 mm. The zone of inhibition at 1000 µg/mL (Aspergillus flavus [10]) was 2 mm, the inhibition zone (IZ) [11] was 3 mm and the zone of inhibition at 1000 µg/mL (Candida albicans [12]) was 4 mm. The zone of inhibition at 500 µg/mL (Aspergillus flavus [13]) was 0 mm, the inhibition zone (IZ) [14] was 0 mm and the zone of inhibition at 500 µg/mL (Candida albicans [15]) was 2 mm. The zone of inhibition at 250 µg/mL (Aspergillus flavus [16]) was 0 mm, the inhibition zone (IZ) [17] was 0 mm and the zone of inhibition at 250 µg/mL (Candida albicans [18]) was 0 mm. For the same molecule, the Activity [19] was 62.3%, the Activity (Mus musculus [22]) was “Toxic” and the Activity (Mus musculus [23]) was “Toxic”.
